Measurements taken from ChEMBL document CHEMBL2440111, “Overcoming doxorubicin-resistance in the NCI/ADR-RES model cancer cell line by novel anthracene-9,10-dione derivatives” (Bioorg Med Chem Lett, 2013).
Active and inactive are the calls of the source. No cut-off for these calls is given here.

Experiments:
NCI/ADR-RES [1] = assay: Inhibition of colony formation in human NCI/ADR-RES cells at 1 uM after 24 hrs; assay type: functional, cell-based
Summary of the method: (§1)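 NCI/ADR-RES cells were seeded at 100 cells/well and left to attach overnight. Serial compound dilutions were applied for 24 h, then washed out. Colonies grew in drug-free medium for 8-10 days and were fixed with 1% glutaraldehyde and stained with 2% crystal violet, 30 min each. Colonies were imaged and counted versus untreated control; values are means of ≥3 independent experiments.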

OVCAR-8 [2] = assay: Antiproliferative activity against human OVCAR8 cells after 72 hrs by MTT assay; assay type: functional, cell-based; settings: OVCAR-8, 72 h
Summary of the method: (§2)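 Cells kept in exponential growth at 37 °C in humidified 5% CO2 with 2 mM L-glutamine, mycoplasma-checked. Compounds were applied over a dose range and viability was read by MTT relative to an untreated control. IC50 is the concentration giving a 50% decrease in viability. Values are mean ± SD of three independent experiments.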

U2OS [3] = assay: Antiproliferative activity against human U2OS cells after 72 hrs by MTT assay; assay type: functional, cell-based; summary of the method: as §2
NCI/ADR-RES [4] = assay: Antiproliferative activity against human NCI/ADR-RES cells after 72 hrs by MTT assay; assay type: functional, cell-based; summary of the method: as §2
DU-145 [5] = assay: Antiproliferative activity against human DU145 cells after 72 hrs by MTT assay; assay type: functional, cell-based; settings: DU-145, 72 h; summary of the method: as §2
[6] = Antiproliferative activity against human […] cells at 20 uM after 72 hrs by MTT assay; assay type: functional
Summary of the method: (§3)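 Each cell line in the panel was treated with 20 µM compound, with doxorubicin as reference. Exponentially growing cells were grown at 37 °C in 5% CO2. MTT read-out served as a surrogate of viable cell number, expressed as % inhibition versus an untreated control. Values are mean ± SD of three independent experiments.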

PC-3 [7] = assay: Antiproliferative activity against human PC3 cells after 72 hrs by MTT assay; assay type: functional, cell-based; settings: PC-3, 72 h; summary of the method: as §2
DU-145 [8] = assay: Antiproliferative activity against human DU145 cells at 20 uM after 72 hrs by MTT assay; assay type: functional; settings: DU-145, 72 h; summary of the method: as §3
MIA PaCa-2 [9] = assay: Antiproliferative activity against human MIAPaCa2 cells after 72 hrs by MTT assay; assay type: functional, cell-based; settings: MIA PaCa-2, 72 h; summary of the method: as §2
OVCAR-8 [10] = assay: Antiproliferative activity against human OVCAR8 cells at 20 uM after 72 hrs by MTT assay in presence of N-acetylcysteine; assay type: functional, cell-based
LNCaP [11] = assay: Antiproliferative activity against human LNCAP cells after 72 hrs by MTT assay; assay type: functional, cell-based; summary of the method: as §2
U2OS [12] = assay: Antiproliferative activity against human U2OS cells at 20 uM after 72 hrs by MTT assay; assay type: functional; summary of the method: as §3
[13] = Antiproliferative activity against human Caov3 cells at 20 uM after 72 hrs by MTT assay; assay type: functional; settings: Caov-3, 72 h; summary of the method: as §3
NCI/ADR-RES [14] = assay: Antiproliferative activity against human NCI/ADR-RES cells at 20 uM after 72 hrs by MTT assay in presence of N-acetylcysteine; assay type: functional
Summary of the method: (§4)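 NCI/ADR-RES cells were pretreated for 2 h with 5 mM N-acetylcysteine or glutathione. Compound at 20 µM was then added for 72 h, with doxorubicin as positive control. Percent inhibition was measured by MTT.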

LNCaP [15] = assay: Up-regulation of p53 expression in human LNCAP cells at 3 uM after 24 hrs by Western blot analysis; assay type: functional, cell-based
Summary of the method: (§5)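 LNCaP cells were treated for 24 h, then lysed. Equal protein was run on 12% SDS-PAGE and blotted to PVDF. Membranes were blocked 1 h in 5% skim milk/TBS-0.1% Tween and probed overnight at 4 °C with anti-p53 or anti-caspase-9. A secondary antibody and ECL detection followed, with GAPDH as loading control.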

NCI/ADR-RES [16] = assay: Antiproliferative activity against human NCI/ADR-RES cells at 20 uM after 72 hrs by MTT assay in presence of glutathione; assay type: functional; summary of the method: as §4
OVCAR-8 [17] = assay: Antiproliferative activity against human OVCAR8 cells at 20 uM after 72 hrs by MTT assay; assay type: functional; settings: OVCAR-8, 72 h; summary of the method: as §3
LNCaP [18] = assay: Increase of cleaved caspase-9 level in human LNCAP cells at 3 uM after 24 hrs by Western blot analysis; assay type: functional, cell-based; summary of the method: as §5
LNCaP [19] = assay: Antiproliferative activity against human LNCAP cells at 20 uM after 72 hrs by MTT assay; assay type: functional; summary of the method: as §3
NCI/ADR-RES [20] = assay: Cell cycle arrest in human NCI/ADR-RES cells assessed as accumulation at S phase at 10 uM after 24 hrs using propidium iodide staining by flow cytometry (reference value: 14%); assay type: functional
NCI/ADR-RES [21] = assay: Inhibition of colony formation in human NCI/ADR-RES cells after 24 hrs; assay type: functional, cell-based; summary of the method: as §1
NCI/ADR-RES [22] = assay: Cell cycle arrest in human NCI/ADR-RES cells assessed as accumulation at G0/G1 phase at 10 uM after 24 hrs using propidium iodide staining by flow cytometry (reference value: 51%); assay type: functional
OVCAR-8 [23] = assay: Antiproliferative activity against human OVCAR8 cells at 20 uM after 72 hrs by MTT assay in presence of glutathione; assay type: functional, cell-based
MIA PaCa-2 [24] = assay: Antiproliferative activity against human MIAPaCa2 cells at 20 uM after 72 hrs by MTT assay; assay type: functional; settings: MIA PaCa-2, 72 h; summary of the method: as §3
[25] = Antiproliferative activity against human […] cells after 72 hrs by MTT assay; assay type: functional, cell-based; summary of the method: as §2
NCI/ADR-RES [26] = assay: Cell cycle arrest in human NCI/ADR-RES cells assessed as accumulation at G2/M phase at 10 uM after 24 hrs using propidium iodide staining by flow cytometry (reference value: 35%); assay type: functional
NCI/ADR-RES [27] = assay: Antiproliferative activity against human NCI/ADR-RES cells at 20 uM after 72 hrs by MTT assay; assay type: functional; summary of the method: as §3
BXPC-3 [28] = assay: Antiproliferative activity against human BxPC3 cells after 72 hrs by MTT assay; assay type: functional, cell-based; settings: BXPC-3, 72 h; summary of the method: as §2
PC-3 [29] = assay: Antiproliferative activity against human PC3 cells at 20 uM after 72 hrs by MTT assay; assay type: functional; settings: PC-3, 72 h; summary of the method: as §3
BXPC-3 [30] = assay: Antiproliferative activity against human BxPC3 cells at 20 uM after 72 hrs by MTT assay; assay type: functional; settings: BXPC-3, 72 h; summary of the method: as §3
NCI/ADR-RES [31] = assay: Ratio of doxorubicin IC50 to compound IC50 for human NCI/ADR-RES cells; assay type: functional
[32] = Antiproliferative activity against human Caov3 cells after 72 hrs by MTT assay; assay type: functional, cell-based; settings: Caov-3, 72 h; summary of the method: as §2

| IC50 (OVCAR-8 [2]) [nM] | IC50 (U2OS [3]) [nM] | IC50 (DU-145 [5]) [nM] | IC50 (PC-3 [7]) [nM] | IC50 (MIA PaCa-2 [9]) [nM] | IC50 (LNCaP [11]) [nM] | Compound | IC50 (NCI/ADR-RES [4]) [nM] | inhibition at 20 µM [6] [%] | inhibition at 20 µM (DU-145 [8]) [%] | inhibition (OVCAR-8 [10]) | inhibition at 20 µM (U2OS [12]) [%] | inhibition at 20 µM [13] [%] | inhibition at 20 µM (NCI/ADR-RES [14]) [%] | inhibition at 20 µM (OVCAR-8 [17]) [%] | inhibition at 20 µM (LNCaP [19]) [%] | inhibition (OVCAR-8 [23]) | inhibition at 20 µM (MIA PaCa-2 [24]) [%] | inhibition at 20 µM (NCI/ADR-RES [27]) [%] | inhibition at 20 µM (PC-3 [29]) [%] | inhibition at 20 µM (BXPC-3 [30]) [%] | also measured |
| --- | --- | --- | --- | --- | --- | --- | --- | --- | --- | --- | --- | --- | --- | --- | --- | --- | --- | --- | --- | --- | --- |
| 3500 | 2800 | 5400 | 6500 | 2700 | 400 | Cc1ccc(S(=O)(=O)Oc2ccc(NCc3ccc(N)cc3)c3c2C(=O)c2ccccc2C3=O)cc1 | 800 | 75.1 | 87.2 | Active | 92.3 | 85.7 | > 60 | 85.4 | 88.9 | Active | 91.1 | 80.5 | 75.8 | 94 | inhibition (NCI/ADR-RES [1]): Active; Activity (LNCaP [15]): inactive; inhibition at 20 µM (NCI/ADR-RES [16]): > 60%; Activity (LNCaP [18]): Active; inhibition at 10 µM (NCI/ADR-RES [20]): 25%; IC50 (NCI/ADR-RES [21]): 500 nM; inhibition (NCI/ADR-RES [21]): Dose-dependent effect; inhibition at 10 µM (NCI/ADR-RES [22]): 30%; IC50 [25]: 3800 nM; inhibition at 10 µM (NCI/ADR-RES [26]): 55%; IC50 (BXPC-3 [28]): 1800 nM; Ratio IC50 (NCI/ADR-RES [31]): > 25; IC50 [32]: 2500 nM |
| – | – | – | – | – | – | Cc1ccc(S(=O)(=O)Oc2ccc(OCCOCCO)c3c2C(=O)c2ccccc2C3=O)cc1 | – | 31.4 | 9 | Active | 43 | 42.7 | – | 8.5 | 26.7 | Active | 35.9 | 15.3 | 9.9 | 14.5 | – |
| – | – | – | – | – | – | O=C1c2ccccc2C(=O)c2c(OCCOCCO)ccc(OCCOCCO)c21 | – | 44.3 | 10 | – | 32.4 | 7.3 | – | 3.4 | 46.9 | – | 31.1 | 46.4 | 10.6 | 23.1 | – |
| 8000 | 4500 | 2200 | 8000 | 1900 | 900 | COc1ccc(CNc2ccc(OS(=O)(=O)c3ccc(C)cc3)c3c2C(=O)c2ccccc2C3=O)cc1 | 1200 | 53.3 | 62.2 | Active | 59.8 | 83.1 | > 60 | 58.2 | 78.7 | Active | 81.4 | 77.8 | 46.2 | 91.5 | inhibition at 20 µM (NCI/ADR-RES [16]): > 60%; inhibition (NCI/ADR-RES [21]): Dose-dependent effect; IC50 [25]: > 20000 nM; IC50 (BXPC-3 [28]): 600 nM; IC50 [32]: 1800 nM |
| 600 | 300 | 200 | 1000 | < 100 | 200 | COc1cccc2c1C(=O)c1c(O)c3c(c(O)c1C2=O)C[C@@](O)(C(=O)CO)C[C@@H]3O[C@H]1C[C@H](N)[C@H](O)[C@H](C)O1 [DOXORUBICIN] | > 20000 | 83.5 | 80.6 | Active | 90 | 92.6 | 13 | 86 | 85.8 | Active | 88.1 | 41 | 6.9 | 96.2 | Activity (LNCaP [15]): Active; inhibition at 20 µM (NCI/ADR-RES [16]): 21%; Activity (LNCaP [18]): Active; IC50 [25]: 1500 nM; IC50 (BXPC-3 [28]): 400 nM; IC50 [32]: < 100 nM |
| – | – | – | – | – | – | O=C1c2ccccc2C(=O)c2c(OCCOCCOCCO)ccc(OCCOCCOCCO)c21 | – | 6.4 | 17.7 | – | 11.1 | 16.3 | – | 37.4 | 38.2 | – | 36.1 | 41.5 | 16.4 | 17.5 | – |
| – | – | – | – | – | – | Cc1ccc(S(=O)(=O)Oc2ccc(OCCOCCOCCO)c3c2C(=O)c2ccccc2C3=O)cc1 | – | 46.9 | 16.8 | Active | 44.2 | 47.3 | – | 13.1 | 24.5 | – | 53.4 | 20.4 | 16.6 | 15.3 | – |
| 4400 | 4800 | 6500 | > 20000 | 4500 | 2400 | Cc1ccc(S(=O)(=O)Oc2ccc(NCc3ccc(Cl)cc3)c3c2C(=O)c2ccccc2C3=O)cc1 | 2200 | 63.5 | 69.1 | Active | 66.1 | 84.6 | > 60 | 64.4 | 79.9 | Active | 80.6 | 80.4 | 81.2 | 85.2 | inhibition at 20 µM (NCI/ADR-RES [16]): > 60%; inhibition (NCI/ADR-RES [21]): Dose-dependent effect; IC50 [25]: 4000 nM; IC50 (BXPC-3 [28]): 2400 nM; IC50 [32]: 2500 nM |
| – | – | – | – | – | – | Cc1ccc(S(=O)(=O)Oc2ccc(OCCOCCOCCOCCO)c3c2C(=O)c2ccccc2C3=O)cc1 | – | 47.8 | 21.6 | – | 41.9 | 48.2 | – | 5.5 | 40.3 | – | 29.5 | 1.7 | 23.7 | 11.8 | – |
